We go through one compound from ChEMBL document CHEMBL4414568, “Development of Novel Irreversible Pyruvate Kinase M2 Inhibitors” (J Med Chem, 2019).

What is called inhibition is the share of the control response that was lost under treatment. The IC50 is the midpoint of a concentration-inhibition curve.

In data set [1] the test system is PC-9. Description: Effect on basal extracellular acidification rate in human PC9 cells at 0.25 to 1 uM measured after 4 hrs in absence of glucose by seahorse XF96 flux analyser based assay. Particulars: pc-9, 4 h. Format: cell-based. A digest of the protocol:
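PC-9 cells, 5 × 10^4 per well, seeded 24 h ahead, then treated with DMSO or compound at 0.25, 0.5 or 1 µM for 4 h at 37 °C. Cells held 1 h without CO2 in glycolysis medium. Seahorse glycolysis stress test with serial injections of 10 mM glucose, oligomycin and 50 mM 2-DG; ECAR and OCR recorded together. Six wells per point.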

For data set [2], the target named is T1, Pyruvate kinase PKM (Homo sapiens, UniProt P14618). Briefly: Inhibition of N-(4-(3-(3-(Methylamino)-3-oxopropyl)-5-(4'-(prop-2-yn-1-yloxy)-[1,1'-biphenyl]-4-yl)-1H-pyrazol-1-yl)phenyl)propiolamide binding to PKM2 in human PC9 cells at 1 uM preincubated for 1 hr followed by probe addition and measured after 1 hr using antibody by Western blot analysis. The format is cell-based. A digest of the protocol: (§1)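 PC-9 cells pretreated with 1 µM compound or DMSO for 1 h, then alkyne probe added at 0.5, 1 or 2 µM for 1 h at 37 °C. Lysates put through Cu-catalysed click with biotin-azide, streptavidin beads 16 h at 4 °C, washes with 0.5% SDS/PBS, 10% SDS-PAGE and PKM2 Western blot.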

A further data set deals with NCI-H1650. Briefly: Antiproliferative activity against human NCI-H1650 cells harboring EGFR mutant assessed as reduction in cell viability incubated for 24 hrs by MTT assay. The format is functional, cell-based. Particulars: NCI-H1650, 24 h. The gist of the method: (§2)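 Cells seeded at 3,500 per well in 10% FBS and left overnight, then exposed to test agent or vehicle in 5% FBS for 24 h. MTT added for 1 h, then medium swapped for DMSO and absorbance read at 560 nm. Viability given as percent of vehicle-treated control. Run in triplicate.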
(Tetrazolium assays rely on reduction of a dye to a coloured formazan, in cell work by metabolically active cells.)

The test system of data set [3] is PC-9. Briefly: Antitumor activity against human PC9 cells xenografted in athymic nude mouse assessed as reduction in tumor weight at 10 mg/kg, ip administered once daily for 25 days measured post-last dose. Format: functional, organism-based. A digest of the protocol:
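Female nude mice, 6 weeks old, given s.c. 1 × 10^6 PC-9 cells in Matrigel (1:1). From day 7, once-daily i.p. vehicle or 10 mg/kg compound in sterile water with 0.5% methylcellulose and 0.1% Tween-80, n = 8 per group, for 25 days. Tumor volume and body weight followed, tumors weighed at end.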
(Xenograft models place foreign cells or tissue in a host animal.)

The subject of another data set is NCI-H1975. Briefly: Antiproliferative activity against human NCI-H1975 cells harboring EGFR mutant assessed as reduction in cell viability incubated for 24 hrs by MTT assay. The format is functional, cell-based. As to conditions: NCI-H1975, 24 h. The gist of the method:
as §2

Data set [4] concerns the target T2, Malonate--CoA ligase ACSF3, mitochondrial (Homo sapiens) (UniProt Q4G176).
T2 sequence (whole entry): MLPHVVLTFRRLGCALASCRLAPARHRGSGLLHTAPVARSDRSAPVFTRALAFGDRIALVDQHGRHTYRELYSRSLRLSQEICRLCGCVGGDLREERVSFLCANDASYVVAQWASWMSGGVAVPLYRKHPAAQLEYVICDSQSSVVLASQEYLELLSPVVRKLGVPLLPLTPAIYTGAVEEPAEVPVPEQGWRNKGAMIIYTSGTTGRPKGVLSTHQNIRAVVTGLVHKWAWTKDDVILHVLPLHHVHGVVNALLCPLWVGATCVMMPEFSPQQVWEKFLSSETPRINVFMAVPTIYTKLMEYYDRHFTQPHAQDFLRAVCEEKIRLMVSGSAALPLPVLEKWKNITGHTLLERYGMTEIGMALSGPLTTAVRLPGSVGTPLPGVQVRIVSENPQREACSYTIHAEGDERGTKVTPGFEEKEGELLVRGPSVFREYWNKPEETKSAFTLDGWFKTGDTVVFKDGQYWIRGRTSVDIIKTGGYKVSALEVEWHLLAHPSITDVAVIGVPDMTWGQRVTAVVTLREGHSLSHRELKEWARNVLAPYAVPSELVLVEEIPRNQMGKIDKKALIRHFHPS
Description: Binding affinity to ACSF3 in human PC9 cells incubated for 1 hr by ABPP-SILAC assay. The format is cell-based. A digest of the protocol: (§3)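 PC-9 cells passaged at least six times in SILAC DMEM with 10% dialyzed FBS plus 100 µg/mL light or 13C/15N-labeled Arg/Lys. Heavy cells got ABPP probe (1 µM) and light cells DMSO, 1 h at 37 °C. Cells mixed 1:1, sonicated, spun at 100,000g, protein normalized to 1 mg/mL. Click biotin-azide, streptavidin bead pulldown 16 h at 4 °C, SDS-PAGE, on-bead trypsin digestion, LC-MS/MS.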

The next data set relates to Mus musculus. Description: In vivo inhibition of PKM2 in human PC9 cells xenografted in athymic nude mouse assessed as reduction in EGFR expression at 10 mg/kg, ip administered once daily for 25 days measured post-last dose by Western blot analysis. Format: functional, organism-based. A digest of the protocol: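 Tumors from PC-9 xenograft nude mice given 10 mg/kg i.p. daily or vehicle for 25 days (n = 8 per group) were lysed for Western blots of PKM2, EGFR, Stat3 and β-catenin. Bands quantified by ImageJ and normalized to GAPDH.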

Data set [5] deals with T1, Pyruvate kinase PKM. Description: Inhibition of PKM2 in human PC9 cells assessed as reduction in STAT3 expression incubated for 24 hrs by Western blot analysis. The format is cell-based. The gist of the method:
(§4)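 PC-9 cells seeded at 5 × 10^5 cells/mL; after 24 h given 0–1 µM compound or DMSO for 24 h. Lysates run on 10% SDS-PAGE, transferred to nitrocellulose, probed for PKM2, EGFR, p-STAT3, STAT3, p-β-catenin, β-catenin and β-actin with HRP secondaries, ECL detection.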

For data set [6], the system named is PC-9. Description: Antiproliferative activity against human PC9 cells harboring EGFR mutant assessed as reduction in cell viability incubated for 24 hrs by MTT assay. Particulars: PC-9, 24 h. The format is functional, cell-based. The gist of the method:
as §2

For data set [7], the target named is T1, Pyruvate kinase PKM. Description: Inhibition of N-(4-(3-(3-(Methylamino)-3-oxopropyl)-5-(4'-(prop-2-yn-1-yloxy)-[1,1'-biphenyl]-4-yl)-1H-pyrazol-1-yl)phenyl)propiolamide binding to PKM2 in human PC9 cells at 1 uM preincubated for 1 hr followed by probe addition and measured after 1 hr by Western blot analysis. Format: cell-based. A digest of the protocol: as §1
(A western blot detects proteins with antibodies after separation by electrophoresis.)

For data set [8], the target named is T1, Pyruvate kinase PKM. Description: Inhibition of recombinant human PKM2 expressed in Escherichia coli at 0.125 to 0.5 uM using PEP as substrate incubated for 20 mins by OxiRed probe-based colorimetric assay relative to control. A digest of the protocol: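 Recombinant PKM1 or PKM2 incubated with compound at room temperature for 20 min. Remaining activity measured by the same colorimetric kit: PEP + […], PK then pyruvate oxidase, H2O2 read-out. n = 3.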

Data set [9] concerns the target T1, Pyruvate kinase PKM. Briefly: Inhibition of PKM2 in human PC9 cells assessed as reduction in STAT3 phosphorylation at 0.5 uM incubated for 24 hrs by Western blot analysis. The format is cell-based. A digest of the protocol:
as §4

The subject of another data set is MCF7. Description: Antiproliferative activity against human MCF7 cells assessed as reduction in cell viability incubated for 24 hrs by MTT assay. The format is functional, cell-based. Particulars: MCF7, 24 h. The gist of the method:
as §2

The target in data set [10] is T1, Pyruvate kinase PKM. Briefly: Inhibition of PKM2 in human PC9 cells assessed as reduction in beta-catenin expression incubated for 24 hrs by Western blot analysis. Format: cell-based. The gist of the method: as §4
For data set [11], the target named is L-lactate dehydrogenase A chain (Homo sapiens) (UniProt P00338). Description: Binding affinity to LDHA in human PC9 cells incubated for 1 hr by ABPP-SILAC assay. Format: cell-based. A digest of the protocol: as §3

Calls of active or inactive are those of the source. No cut-off for these calls is given here.

T1 sequence (P14618 2-531 limits assumed): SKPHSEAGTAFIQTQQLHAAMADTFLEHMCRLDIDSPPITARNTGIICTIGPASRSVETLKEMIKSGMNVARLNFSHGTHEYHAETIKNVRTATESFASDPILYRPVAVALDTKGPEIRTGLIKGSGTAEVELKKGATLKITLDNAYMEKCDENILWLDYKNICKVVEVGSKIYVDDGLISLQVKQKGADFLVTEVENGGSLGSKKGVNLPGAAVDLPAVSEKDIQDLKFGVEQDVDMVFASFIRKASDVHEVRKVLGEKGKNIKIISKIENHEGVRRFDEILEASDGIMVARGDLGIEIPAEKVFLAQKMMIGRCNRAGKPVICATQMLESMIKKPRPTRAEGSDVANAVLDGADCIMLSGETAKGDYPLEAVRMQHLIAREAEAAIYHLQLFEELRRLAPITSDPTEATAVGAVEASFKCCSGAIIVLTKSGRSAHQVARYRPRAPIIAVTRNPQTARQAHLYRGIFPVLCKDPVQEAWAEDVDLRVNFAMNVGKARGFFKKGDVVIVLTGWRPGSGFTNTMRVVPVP

With `C#CC(=O)Nc1ccc(-n2nc(CCC(=O)NC)cc2-c2ccc(-c3ccc(C(F)(F)F)cc3)cc2)cc1`, in the data set on PC-9 [1], the Activity entry is “Non-Toxic”. For the same compound, the inhibition entry on Pyruvate kinase PKM [2], in the data set on Mus musculus and at Pyruvate kinase PKM [7] was “Active” throughout. The IC50 with NCI-H1650 was determined as 200 nM; in the data set on NCI-H1975, 1000 nM; with PC-9 [6] it was 500 nM; in the data set on MCF7, 1000 nM. Further, the result (with PC-9 [3]; in [4]; in [11]) was Active. Besides, the inhibition entry is “Dose-dependent effect” on Pyruvate kinase PKM [5], 30% at Pyruvate kinase PKM [8] and “Dose-dependent effect” at Pyruvate kinase PKM [10]. The inhibition entry on Pyruvate kinase PKM [9] is “inactive”.
